From ChEMBL document CHEMBL1137359, “Potent and orally bioavailable 8-bicyclo[2.2.2]octylxanthines as adenosine A1 receptor antagonists” (J Med Chem, 2006) come the findings set out here.

The target in test [1] is T1, Adenosine receptor A1 (Homo sapiens, UniProt P30542).
T1 sequence (P30542 whole entry): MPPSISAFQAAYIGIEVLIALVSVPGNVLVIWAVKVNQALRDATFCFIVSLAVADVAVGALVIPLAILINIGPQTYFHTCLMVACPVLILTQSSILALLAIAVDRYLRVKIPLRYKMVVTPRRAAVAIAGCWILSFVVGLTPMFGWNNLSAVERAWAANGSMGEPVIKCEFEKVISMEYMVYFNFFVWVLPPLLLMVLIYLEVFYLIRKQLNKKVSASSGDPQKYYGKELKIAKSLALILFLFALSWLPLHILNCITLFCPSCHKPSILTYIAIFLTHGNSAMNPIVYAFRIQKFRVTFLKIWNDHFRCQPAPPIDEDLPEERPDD
The test can be described thus: Displacement of [125I]ABA from human adenosine A1 receptor expressed in CHOK1 cells. The test is classed as cell-based, CHO-K1. In a few lines:
(§1)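 Membranes from stably transfected CHO-K1 (hA1) or HEK (hA2A, hA2B, hA3) cells, 2 h at room temperature in 50 mM HEPES pH 7.4, 1 mM EDTA, 5 mM MgCl2, 1 U/mL adenosine deaminase. 5% DMSO final except hA3. Full curves 10^-11–10^-5 M, seven concentrations, four determinations each. Filtration, γ-counting, Ki derived.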

For test [2], the target named is T2, Adenosine receptor A2a (Homo sapiens, UniProt P29274). The test is described as follows: Displacement of [125I]ZM-241385 from human adenosine A2A receptor expressed in HEK cells. The test is classed as cell-based, HEK293. A digest of the protocol: as §1
The target in test [3] is T3, Adenosine receptor A2b (Homo sapiens) (UniProt P29275).
T3 sequence (whole entry): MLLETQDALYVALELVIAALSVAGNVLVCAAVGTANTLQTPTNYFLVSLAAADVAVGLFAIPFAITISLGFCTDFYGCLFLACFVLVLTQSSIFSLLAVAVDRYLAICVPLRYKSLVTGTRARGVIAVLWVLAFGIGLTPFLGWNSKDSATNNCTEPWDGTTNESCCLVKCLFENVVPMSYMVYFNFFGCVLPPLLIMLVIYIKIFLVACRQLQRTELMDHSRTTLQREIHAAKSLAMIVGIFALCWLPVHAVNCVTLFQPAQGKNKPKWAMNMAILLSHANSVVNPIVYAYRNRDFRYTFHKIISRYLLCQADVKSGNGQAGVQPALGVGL
The test is described as follows: Displacement of [125I]3-(4-aminobenzyl)-8-phenyloxyacetate-1-propyl-xanthine from human adenosine A2B receptor expressed in HEK cells relative to control. It is filed as cell-based. More on the design: concentration or dose not given beside the values. Conditions: HEK293. A digest of the protocol: (§2)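 Single-point screen at 1 µM antagonist, run in duplicate, on transfected-cell membranes: CHO-K1 (hA1), HEK (hA2A, hA2B, hA3). 2 h at room temperature in 50 mM HEPES pH 7.4, 1 mM EDTA, 5 mM MgCl2, 1 U/mL adenosine deaminase; 5% DMSO except hA3. Nonspecific binding with 50 µM XAC, or 10 µM BW-1433 for hA3. Result is % radioligand bound relative to control.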

The target of test [4] is T4, Adenosine receptor A3 (Homo sapiens) (UniProt P0DMS8).
T4 sequence (whole entry): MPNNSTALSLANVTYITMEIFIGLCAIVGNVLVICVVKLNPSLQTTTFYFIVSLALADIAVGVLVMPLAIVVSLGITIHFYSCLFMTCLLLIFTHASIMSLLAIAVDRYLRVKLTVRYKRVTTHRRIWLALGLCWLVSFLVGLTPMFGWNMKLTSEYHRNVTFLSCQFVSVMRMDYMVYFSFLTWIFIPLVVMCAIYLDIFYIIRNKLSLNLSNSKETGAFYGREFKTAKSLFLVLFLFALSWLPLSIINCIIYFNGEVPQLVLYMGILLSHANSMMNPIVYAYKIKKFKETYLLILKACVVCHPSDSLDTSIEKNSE
The test is described as follows: Displacement of [125I]ABA from human adenosine A3 receptor expressed in HEK cells relative to control. It is filed as cell-based. More on the design: concentration or dose not given beside the values. Conditions: HEK293. In a few lines:
as §2

The target of test [5] is T5, Adenosine receptor A1 (Homo sapiens) (UniProt P30542).
T5 sequence (whole entry): T1 sequence (P30542 whole entry)
The test can be described thus: Displacement of [125I]ABA from human adenosine A1 receptor expressed in CHOK1 cells relative to control. The test is classed as cell-based. More on the design: concentration or dose not given beside the values. Conditions: CHO-K1. A digest of the protocol: as §2

The target in test [6] is T2, Adenosine receptor A2a. The test is described as follows: Displacement of [125I]ZM-241385 from human adenosine A2A receptor expressed in HEK cells relative to control. More on the design: concentration or dose not given beside the values. Conditions: HEK293. The test is classed as cell-based. In a few lines: as §2
For test [7], the target named is Adenosine receptors; A1 & A2a (Homo sapiens) (UniProt P30542+P29274). The test can be described thus: Selectivity for human adenosine A1 receptor over human adenosine A2A receptor. The test is classed as protein assay.
Test [8] has as its target T6, Adenosine receptor A3 (Homo sapiens, UniProt P0DMS8).
T6 sequence (P0DMS8 whole entry): T4 sequence (whole entry)
The test is described as follows: Displacement of [125I]ABA from human adenosine A3 receptor expressed in HEK cells. It is filed as cell-based, HEK293. A digest of the protocol: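 Membranes from stably transfected CHO-K1 (hA1) or HEK (hA2A, hA2B, hA3) cells, 2 h at room temperature in 50 mM HEPES pH 7.4, 1 mM EDTA, 5 mM MgCl2, 1 U/mL adenosine deaminase. 5% DMSO final except hA3. Radioligands: 0.3 nM (hA1) or 0.6 nM (hA3) 125I-ABA, 0.7 nM 125I-ZM241385, 0.5 nM A2B ligand. Full curves 10^-11–10^-5 M, seven concentrations, four determinations each. Filtration, γ-counting, Ki derived.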

In test [9] the target is T7, Adenosine receptor A2b (Homo sapiens, UniProt P29275).
T7 sequence (P29275 whole entry): T3 sequence (whole entry)
The test can be described thus: Displacement of [125I]3-(4-aminobenzyl)-8-phenyloxyacetate-1-propyl-xanthine from human adenosine A2B receptor expressed in HEK cells. It is filed as cell-based, HEK293. A digest of the protocol:
as §1

T2 sequence (P29274 whole entry): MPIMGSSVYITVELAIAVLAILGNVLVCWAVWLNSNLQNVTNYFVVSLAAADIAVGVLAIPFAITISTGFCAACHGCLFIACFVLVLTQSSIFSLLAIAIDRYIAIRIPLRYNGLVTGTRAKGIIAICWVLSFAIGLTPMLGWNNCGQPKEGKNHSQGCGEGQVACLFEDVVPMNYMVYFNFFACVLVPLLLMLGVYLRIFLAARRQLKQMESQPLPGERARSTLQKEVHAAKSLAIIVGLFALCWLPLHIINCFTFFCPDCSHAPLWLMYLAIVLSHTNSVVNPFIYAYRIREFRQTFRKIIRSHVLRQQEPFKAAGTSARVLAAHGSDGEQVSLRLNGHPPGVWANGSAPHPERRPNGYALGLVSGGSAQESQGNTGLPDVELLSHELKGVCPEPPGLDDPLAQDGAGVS
Adenosine receptors; A1 & A2a (Homo sapiens), sequence (P29274 whole entry, looked up, one chain of several): as the sequence (P29274 whole entry) above

As to `CCCn1c(=O)c2[nH]c([C@H]3CC[C@H](NC(=O)OCc4ccccc4)CC3)nc2n(CCC)c1=O`, the inhibition constant Ki was 109 nM in test [1] and 2960 nM in test [2].

Regarding `CCCn1c(=O)c2[nH]c([C@H]3CC[C@H](CO)CC3)nc2n(CCC)c1=O`, the results for the inhibition constant (Ki) in test [1] and in test [2] were 41 nM and 313 nM, respectively.

Regarding `CCCn1c(=O)c2nc([C@H]3CC[C@H](C(=O)O)CC3)[nH]c2n(CCC)c1=O`, the Activity in [3] worked out at 69%; in [4], 88%; in test [5] it was 31%; in test [6], 75%.

In the case of `CCCn1c(=O)c2nc([C@H]3CC[C@H](C(=O)N4CCOCC4)CC3)[nH]c2n(CCC)c1=O`, the Activity in test [3] stood at 48%; in test [4], 88%; in test [5] it was 60%; in test [6] it was 99%.

Regarding `CCCn1c(=O)c2nc([C@]34CC[C@](C(=O)NCCC(=O)OC)(CC3)CC4)[nH]c2n(CCC)c1=O`, the Ki in test [1] was 22 nM; in test [8] it was over 10000 nM; in [9], 505 nM; in test [2] it was 1400 nM. Further, the Ratio Ki in test [7] was 63.

Regarding `CCCn1c(=O)c2nc([C@]34CC[C@](/C=C/C(=O)O)(CC3)CC4)[nH]c2n(CCC)c1=O`, the Ki in test [1] was determined as 9.6 nM; in [9], 100 nM; in test [2], 3330 nM. The Activity in test [4] is 100%. The Ratio Ki in test [7] was determined as 333.

In the case of `CCCn1c(=O)c2nc([C@]34CC[C@](C(=O)N5CCC(C(=O)O)CC5)(CC3)CC4)[nH]c2n(CCC)c1=O`, the Ki in test [1] was 96 nM; in test [2] it was 7820 nM. The Activity in test [3] turned out to be 41%; in test [4], 100%. The Ratio Ki in test [7] stood at 81.

As for `CCCn1c(=O)c2nc([C@H]3CC[C@H](NC(C)=O)CC3)[nH]c2n(CCC)c1=O`, the Activity in test [3] turned out to be 38%; in test [4], 100%; in [5], 45%; in test [6], 92%.

As for `CCCn1c(=O)c2nc([C@H]3CC[C@H](C(=O)N(CC)CC)CC3)[nH]c2n(CCC)c1=O`, the Activity in test [3] came to 39%; in [4] it was 100%; in [5], 46%; in test [6] it was 70%.

`CCCn1c(=O)c2nc([C@]34CC[C@](C(=O)NCCN(C)C)(CC3)CC4)[nH]c2n(CCC)c1=O`: the values for the Ki in test [1] and in test [2] were 6 nM and 132 nM, respectively. In addition, the Activity in test [3] was 3%; in [4], 79%. For the same compound, in test [7], the Ratio Ki was determined as 22.

For `CCCn1c(=O)c2nc([C@H]3CC[C@H](NC(=O)OCc4ccccc4)CC3)[nH]c2n(CCC)c1=O`, the Activity in test [3] stood at 24%; in [4], 86%. Also, the Ratio Ki in [7] is 27.

As to `CCCn1c(=O)c2nc([C@]34CC[C@](C=O)(CC3)CC4)[nH]c2n(CCC)c1=O`, the figures for the Ki in test [1] and in test [2] were 15 nM and 799 nM, respectively. In addition, the Activity in test [3] worked out at 14%; in test [4] it was 76%. In [7], the Ratio Ki is 53.

As for `CCCn1c(=O)c2nc([C@H]3CC[C@@H](NC(C)=O)CC3)[nH]c2n(CCC)c1=O`, the Activity came to 46% in [3], 100% in [4], 60% in test [5] and 63% in [6].

As to `CCCn1c(=O)c2nc([C@]34CC[C@](C(=O)NCC(=O)OC)(CC3)CC4)[nH]c2n(CCC)c1=O`, the inhibition constant Ki in test [1] was found to be 8 nM; in test [8], 6700 nM; in [9], 207 nM; in test [2] it was 681 nM. For the same compound, the Ratio Ki in [7] is 85.

With `CCCCNC(=O)[C@H]1CC[C@H](c2nc3c(=O)n(CCC)c(=O)n(CCC)c3[nH]2)CC1`, the values for the Ki in test [1] and in test [2] were 46 nM and 2260 nM, respectively. Further, the Activity worked out at 11% in test [3] and 93% in test [4]. Moreover, the Ratio Ki in test [7] was determined as 49.

`CCCn1c(=O)c2nc([C@H]3CC[C@H](C(=O)NCCN(C)C)CC3)[nH]c2n(CCC)c1=O`: the Ki in test [1] came to 12 nM; in test [2], 168 nM. In addition, the Activity in test [3] was 16%; in [4], 91%. Besides, in test [7], the Ratio Ki amounted to 14.

`CCCn1c(=O)c2nc([C@H]3CC[C@H](COCc4ccccc4)CC3)[nH]c2n(CCC)c1=O`: the inhibition constant Ki in test [1] came out at 171 nM; in [2] it was 2720 nM. In addition, the Activity in [3] was determined as 28%; in test [4], 95%. Also, the Ratio Ki in [7] was 16.

`CCCn1c(=O)c2[nH]c([C@]34CC[C@](C(=O)OC)(CC3)CC4)nc2n(CCC)c1=O`: the Ki in test [1] stood at 9 nM; in [2], 912 nM.

Take `CCCn1c(=O)c2nc(C3CCC(NC(=O)OCc4ccccc4)CC3)[nH]c2n(CCC)c1=O` (mixture of isomers): the Activity in test [3] was determined as 30%; in [4], 100%; in [5], 23%; in test [6], 69%.

As for `CCCn1c(=O)c2nc([C@]34CC[C@](CO)(CC3)CC4)[nH]c2n(CCC)c1=O`, the Ki in test [1] was 16 nM; in test [2], 414 nM. For the same compound, the values for the Activity in [3] and in test [4] were 27% and 73%, respectively. For the same compound, the Ratio Ki in [7] was 26.

Turning to `CCCn1c(=O)c2nc([C@H]3CC[C@H](CO)CC3)[nH]c2n(CCC)c1=O`, the Activity came out at 18% in test [3] and 77% in [4]. The Ratio Ki in test [7] stood at 8.

As for `CCCn1c(=O)c2nc([C@]34CC[C@](C(=O)NCC(=O)O)(CC3)CC4)[nH]c2n(CCC)c1=O`, the Ki in test [1] was 49 nM; in [2] it was 7880 nM. Further, the Activity in test [3] turned out to be 53%; in [4], 70%. For the same compound, in [7], the Ratio Ki worked out at 161.

For `CCCn1c(=O)c2nc([C@]34CC[C@](C(=O)OC)(CC3)CC4)[nH]c2n(CCC)c1=O`, the values for the Activity in test [3] and in test [4] were 19% and 44%, respectively. The Ratio Ki in test [7] was 101.

`CCCCC[C@]12CC[C@](c3nc4c(=O)n(CCC)c(=O)n(CCC)c4[nH]3)(CC1)CC2`: the Activity in test [3] was 100%; in test [4], 100%; in [5], 25%; in [6] it was 79%.

With `CCCn1c(=O)c2nc([C@]34CC[C@](C(=O)N(C)CC(=O)OC)(CC3)CC4)[nH]c2n(CCC)c1=O`, the inhibitory constant (Ki) in [1] was 112 nM; in [9] it was 296 nM; in [2], over 10000 nM. In [4], this compound yielded an Activity of 88%. Moreover, the Ratio Ki in test [7] was over 89.
